High-throughput results (PubChem)
SENP1 FRET inh: blocks the human SENP1 SUMO protease catalytic domain; hit rate 0.21% among 360,000; AID 624204; recombinant SENP1 catalytic domain, CyPet-SUMO1-YPet FRET cleavage; inhibition, % at 10 µM; Q9P0U3;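 active = inhibition at least 30% at 10 µM, raw YFP signal under a set limit, fluorescence ratio 0.5 to 1.5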
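Material: hSENP1 catalytic domain, recombinant; medium: Tris pH 8 with BME, BSA, NP40 and catalase; compound: single concentration of 10 µM compound, 0.5% DMSO final; technique: FRET read of cyan and yellow fluorescence; timing: 50 min enzyme reaction, room temperature, light-protected; reagent: SFCypet-SUMO1-SFYpet substrate at 25 nM; control set: no-enzyme low, enzyme-DMSO high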
SENP8 block-1: blocks human SENP8 cleavage of Nedd8 substrate; hit rate 0.64% among 360,000; recombinant SENP8, Nedd8 substrate fluorescence; inhibition, % at 20 µM; in the data active = inhibition mostly above about 40%, no sharp cut-off; inactive = mostly below about 27%
Target sequence (Q96LD8 whole entry, looked up): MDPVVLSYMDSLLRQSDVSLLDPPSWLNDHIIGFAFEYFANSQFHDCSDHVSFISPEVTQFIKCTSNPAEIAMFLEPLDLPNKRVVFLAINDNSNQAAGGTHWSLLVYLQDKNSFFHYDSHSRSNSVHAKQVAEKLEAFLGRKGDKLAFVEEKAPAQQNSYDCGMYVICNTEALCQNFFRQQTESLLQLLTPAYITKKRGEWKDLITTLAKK
SENP7 block: inhibitors of human SENP7 protease; Q9BQF6; recombinant SENP7, Z-RLRGG-aminoluciferin luminescence, 40 min; inhibition, % at 5 µM; hit rate 1.5% among 330,000; AID 434973;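 active = inhibition above about 50% at the single test dose, limit read from the data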
SENP8 block-2: inhibitors of human SENP8 protease; hit rate 1.2% among 330,000; Q96LD8; purified SENP8, Z-RLRGG-aminoluciferin cleavage, luminescence; AID 2540; inhibition, % at 10 µM; in the data active = inhibition above about 50%
SENP6 block: blocks the human protease SENP6; Recombinant SENP6 catalytic domain, aminoluciferin luminescence; inhibition, % at 10 µM; hit rate 1.8% among 330,000; AID 2599;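 active = inhibition above about 50% at the single tested dose, limit read from the data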
HSP90 refold inh: inhibitors of HSP90 luciferase refolding in rabbit reticulocyte lysate | luciferase refolding luminescence, 3 h | inhibition, % at 5.6 µM | hit rate 0.91% among 290,000 | AID 1789;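 active = inhibition above the screen-wide mean plus 3 SD, computed separately per campaign, cut at about 16% in these data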;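 note: inhibitors lower the luminescence because luciferase stays unfolded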
HSP90 inh confirm: confirmation of HSP90 inhibitors | shares compounds with HSP90 refold inh | rabbit reticulocyte lysate, luciferase refolding luminescence, 3 h | inhibition, % at 5.9 µM | hit rate 64% among 2,300; in the data active = inhibition above about 18%
FLuc counter: firefly luciferase inhibition, HSP90 counter-screen; shares compounds with HSP90 refold inh; purified native firefly luciferase, luminescence; inhibition, % at 5.9 µM; hit rate 48% among 2,300;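 active = inhibition above the mean inhibition of all tested sample wells plus 3 SD, cut at about 10% in these data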
SENP8 confirm: human SENP8 inhibition, confirmed; Recombinant SENP8, Z-RLRGG-aminoluciferin luminescence, 60 min; shares compounds with SENP7 block; inhibition, % at 12.5 µM; AID 488912; hit rate 40% among 6,200;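 active = mean inhibition across replicates above about 50%, limit read from the data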
SENP6 confirm: human SENP6 inhibition, confirmed; shares compounds with SENP7 block; recombinant SENP6, Z-RLRGG-aminoluciferin luminescence; inhibition, % at 12.5 µM; hit rate 58% among 6,200
SENP7 confirm: confirmation of human SENP7 protease inhibitors; shares compounds with SENP7 block; recombinant SENP7, Z-RLRGG-aminoluciferin luminescence, 40 min; inhibition, % at 12.5 µM; hit rate 69% among 6,200; AID 488917
Casp3 SENP sel: selectivity test for SENP inhibitors: human caspase-3 inhibition; shares compounds with SENP7 block; purified caspase-3, Z-DEVD-aminoluciferin luminescence, 60 min; inhibition, % at 12.5 µM; hit rate 60% among 6,200; AID 488918;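 active = mean inhibition above about 50%, limit read from the data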
Target sequence (P42574 28-227 limits assumed): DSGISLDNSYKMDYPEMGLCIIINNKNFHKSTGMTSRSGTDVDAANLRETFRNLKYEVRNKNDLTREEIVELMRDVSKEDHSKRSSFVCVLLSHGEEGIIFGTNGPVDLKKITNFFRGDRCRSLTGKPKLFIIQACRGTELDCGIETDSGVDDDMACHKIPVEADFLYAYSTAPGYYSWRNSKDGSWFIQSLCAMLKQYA
Luc interf: counter-screen for SENP inhibitors: luminescence interference; shares compounds with SENP7 block; Pre-incubated SENP8/Z-RLRGG-aminoluciferin, luciferase luminescence interference; inhibition, % at 12.5 µM; hit rate 39% among 6,200; AID 488919;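 active = mean inhibition above about 50% when retested at one dose, limit read from the data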
A number is an active result; n = inactive; x = no result shown. This is a sample that favours compounds with a hit; in the whole collection about 2.9% have one here.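 Rule for the calls, unless noted: active = mean inhibition above about 50% in the one-dose retest (limit read from the data); inactive = the rest.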

SMILES	SENP1 FRET inh	SENP8 block-1	SENP7 block	SENP8 block-2	SENP6 block	HSP90 refold inh	HSP90 inh confirm	FLuc counter	SENP8 confirm	SENP6 confirm	SENP7 confirm	Casp3 SENP sel	Luc interf
CCc1cccc(C)c1NC(=O)COC(=O)CSCc1ccccc1	n	n	n	n	n	x	x	x	x	x	x	x	x
CN(C)c1ccc(N=Nc2cccc(F)c2)cc1	n	n	95	87	94	39	47	41	n	73	56	59	64
CSc1ccccc1C(=O)NC1CCSc2ccccc21 (centres undefined)	n	n	n	n	n	n	x	x	x	x	x	x	x
O=C1/C(=C/Nc2ccc3c(c2)OCO3)CCc2ccccc21	n	n	98	98	97	38	86	72	n	101	104	98	85
CCc1noc(C)c1C(=O)N(Cc1ccccc1)c1c(N)n(CCOC)c(=O)[nH]c1=O	n	n	n	n	n	x	x	x	x	x	x	x	x
CC(NCCN(C)C)C1CCC2C3CCc4cc(O)ccc4C3CCC12C (centres undefined)	n	n	x	x	x	x	x	x	x	x	x	x	x
CCOCCCNC(=O)c1cn(CC)c2ccc(S(=O)(=O)N(C)C3CCCCC3)cc2c1=O	n	n	n	n	n	n	x	x	x	x	x	x	x
O=S(=O)(Nc1c(S(=O)(=O)c2ccccc2)c2nc3ccccc3nc2n1C1CCCCC1)c1ccccc1	n	n	x	x	x	n	x	x	x	x	x	x	x
COc1ccc(C(=O)Oc2cc(/C=N/NC(N)=S)ccc2OC)cc1	n	n	n	n	n	n	x	x	x	x	x	x	x
Cc1nc(NC(=O)c2ccccc2)sc1-c1csc(NCc2ccco2)n1	n	n	66.1	n	60.2	48.3	28.9	n	n	n	n	66.7	n
O=C(NCCc1cccc(Cl)c1)c1ccc(OC2CCN(Cc3ccccn3)CC2)cc1	n	n	n	n	n	22	19	n	x	x	x	x	x
CCc1nc2c(OCCn3cccc3)cccn2c1N(C)C(=O)c1ccco1	n	n	x	x	x	x	x	x	x	x	x	x	x
NNC(=O)c1cccc(COc2ccc3c(c2)CCC3)c1	n	n	n	n	69.1	35.7	65.9	56.3	68.0	60.9	87.9	n	86.2
CC1(C)Oc2ccc(NC(=O)C3COc4ccccc4O3)cc2O1 (centres undefined)	n	n	n	n	66.2	27.0	49.3	43.8	72.3	72.0	92.6	70.6	77.3
CC(C)c1ccc(/C=N/Nc2ccc(C(=O)O)cc2)cc1	n	n	100.6	97.0	97.8	61.3	89.6	84.9	99.2	100.0	102.6	97.2	98.6
CCNC(=S)NNC(=O)c1cc(-c2ccc(OCC)cc2)nc2ccccc12	n	n	95	94	94	50	74	25	98	98	102	98	n
Cc1nc(-c2noc(-c3cccc(Cl)c3)n2)c(C(F)(F)F)o1	n	n	n	n	n	21	n	n	x	x	x	x	x
CCC(=O)Nc1cccc(-c2ccc(N3CCCCC3)nn2)c1	n	n	52	n	58	25	47	15	52	n	79	77	61
CCN(c1ccccc1)c1cc2ccccc2c(=O)[nH]1	n	n	86.2	92.1	87.6	41.1	n	n	n	61.1	n	n	n
COc1cccc(NC(=O)N2CCc3ccccc3C2)c1	n	n	53.4	n	53.4	21.0	n	n	n	n	79.7	69.7	56.4
COc1ccc(-c2csc(Nc3cccc(C)n3)n2)cc1C	n	n	x	x	x	n	x	x	x	x	x	x	x
